In ChEMBL document CHEMBL3797085, “Structure-Based Design and Synthesis of Novel Inhibitors Targeting HDAC8 from Schistosoma mansoni for the Treatment of Schistosomiasis” (J Med Chem, 2016) one finds Activity, viability and IC50 data, which are given here for nine compounds.

The structures appear in SMILES notation.

One series concerns Schistosoma mansoni. Briefly: Antiparasitic activity against schistosomula stage of Schistosoma mansoni assessed as parasite viability at 10 uM after 48 hrs by Alamar Blue assay relative to control. Format: functional.
Conditions: not given
Put shortly: (§1)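 Mechanically transformed S. mansoni schistosomula, 100 per well, in Medium 199 with 10% FCS, penicillin, streptomycin and rifampicin, held 3 h at 37°C/5% CO2 before use. […] Resazurin added at 48 h; fluorescence (ex 530/em 590 nm) read 24 h later, corrected for drug-medium background. Ethanol-killed larvae as dead control. Triplicate wells, two biological replicates.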
On the technique in general: Resazurin is reduced to fluorescent resorufin, in cell work by metabolically active cells.
As for `O=C(NO)c1ccc(F)c(NC(=O)c2ccccc2)c1`, the Activity turned out to be 82%.
Still for that read-out and setting: the result for `COc1ccc(C(=O)NO)cc1NC(=O)Cc1ccccc1` reads 83.3%; that for `COc1ccc(C(=O)NO)cc1NC(=O)c1ccc(Cl)cc1Cl`, 77.8%.
For the compound `O=C(NO)c1ccc(Cl)c(NC(=O)c2ccc(Cl)cc2Cl)c1`, the Activity was 72.5%.
On to `O=C(NO)c1ccc(Br)c(NC(=O)c2ccccc2)c1`, for which the Activity is 70.8%.
Still for that read-out and setting: to `COc1ccc(C(=O)NO)cc1NC(=O)c1ccccc1` belongs 77.4%; to `COc1ccc(C(=O)Nc2cc(C(=O)NO)ccc2OC)cc1`, 74.6%.
Same read-out and setting: to `O=C(NO)c1ccc(Cl)c(NC(=O)c2cccc(Oc3ccccc3)c2)c1` belongs 62.9%; to `COc1ccc(C(=O)NO)cc1NC(=O)c1ccccc1Cl`, 89.5%.

A further series relates to Schistosoma mansoni. Description: Antiparasitic activity against schistosomula stage of Schistosoma mansoni assessed as parasite viability at 20 uM after 48 hrs by Alamar Blue assay relative to control. Format: functional.
Conditions: not given
The gist of the method: as §1
Take `O=C(NO)c1ccc(F)c(NC(=O)c2ccccc2)c1`: the Activity was 78.6%.
Same read-out and setting: to `COc1ccc(C(=O)NO)cc1NC(=O)Cc1ccccc1` belongs 82.8%; to `COc1ccc(C(=O)NO)cc1NC(=O)c1ccc(Cl)cc1Cl`, 50.7%.
For `O=C(NO)c1ccc(Cl)c(NC(=O)c2ccc(Cl)cc2Cl)c1`, the Activity was determined as 59.3%.
The same measure, in the same setting: the result for `O=C(NO)c1ccc(Br)c(NC(=O)c2ccccc2)c1` reads 63.1%; that for `COc1ccc(C(=O)NO)cc1NC(=O)c1ccccc1`, 74.8%; that for `COc1ccc(C(=O)Nc2cc(C(=O)NO)ccc2OC)cc1`, 64.6%.
The same measure, in the same setting: to `O=C(NO)c1ccc(Cl)c(NC(=O)c2cccc(Oc3ccccc3)c2)c1` belongs 55%; to `COc1ccc(C(=O)NO)cc1NC(=O)c1ccccc1Cl`, 66.5%.

Test system in the next series: not listed separately
Description: Cytotoxicity against HEK293 cells assessed as cell viability at 50 uM after 24 hrs by Alamar Blue assay relative to control. Format: cell-based. The note with it: human, read-out: Activity. Put shortly:
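AlamarBlue added after 24 h, incubated a further 21 h; resorufin fluorescence ex 560/em 590 nm. Triplicates; viability relative to untreated cells; daunorubicin positive control.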
Turning to `O=C(NO)c1ccc(F)c(NC(=O)c2ccccc2)c1`, the viability at 24 h, 50 µM came out at 81.8%.
Same read-out and setting: to `COc1ccc(C(=O)NO)cc1NC(=O)Cc1ccccc1` belongs 88.7%; to `COc1ccc(C(=O)NO)cc1NC(=O)c1ccc(Cl)cc1Cl`, 95.1%; to `O=C(NO)c1ccc(Cl)c(NC(=O)c2ccc(Cl)cc2Cl)c1`, 70.4%.
Still for that read-out and setting: to `O=C(NO)c1ccc(Br)c(NC(=O)c2ccccc2)c1` belongs 64.3%; to `COc1ccc(C(=O)NO)cc1NC(=O)c1ccccc1`, 67.3%; to `COc1ccc(C(=O)Nc2cc(C(=O)NO)ccc2OC)cc1`, 61.9%.
On to `O=C(NO)c1ccc(Cl)c(NC(=O)c2cccc(Oc3ccccc3)c2)c1`, for which the viability at 24 h, 50 µM is 62%.
The same measure, in the same setting: to `COc1ccc(C(=O)NO)cc1NC(=O)c1ccccc1Cl` belongs 96.9%.

A further series has as its target T1, Histone deacetylase 8 (Schistosoma mansoni, UniProt A5H660).
T1 sequence (A5H660 whole entry): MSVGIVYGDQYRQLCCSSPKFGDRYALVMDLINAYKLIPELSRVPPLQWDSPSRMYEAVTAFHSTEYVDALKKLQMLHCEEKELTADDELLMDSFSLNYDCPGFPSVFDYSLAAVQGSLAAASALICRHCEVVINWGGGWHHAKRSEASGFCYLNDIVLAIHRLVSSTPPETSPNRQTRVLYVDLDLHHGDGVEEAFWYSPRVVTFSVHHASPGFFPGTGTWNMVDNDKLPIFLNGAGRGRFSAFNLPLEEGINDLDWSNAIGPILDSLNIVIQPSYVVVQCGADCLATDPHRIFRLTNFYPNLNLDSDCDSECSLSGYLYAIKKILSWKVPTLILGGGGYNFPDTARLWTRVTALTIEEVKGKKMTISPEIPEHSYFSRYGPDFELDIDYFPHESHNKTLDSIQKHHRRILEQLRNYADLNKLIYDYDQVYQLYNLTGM
Description: Inhibition of recombinant Schistosoma mansoni HDAC8 expressed in Escherichia coli using Fluor de Lys as substrate preincubated for 90 mins followed by BML-KI176 addition measured after 45 mins by fluorescence assay. As to conditions: read-out: IC50. The gist of the method:
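smHDAC8 produced in E. coli. Fluor de Lys kit: compound, Fluor de Lys-HDAC8 substrate (50 µM) and enzyme incubated 90 min at 37°C, then Developer II for 45 min at 30°C. Reaction stopped with trichostatin A (2 µM). Fluorescence read at ex 390/em 460 nm. IC50 given as mean ± S.E.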
As usually defined, the IC50 is the concentration that inhibits the measured activity by half. In the case of `O=C(NO)c1ccc(F)c(NC(=O)c2ccccc2)c1`, the IC50 came to 178 nM.
For `COc1ccc(C(=O)NO)cc1NC(=O)Cc1ccccc1`, the 50% inhibitory concentration (IC50) is 183 nM.
On the same count and under the same terms, to `COc1ccc(C(=O)NO)cc1NC(=O)c1ccc(Cl)cc1Cl` belongs 122 nM; to `O=C(NO)c1ccc(Cl)c(NC(=O)c2ccc(Cl)cc2Cl)c1`, 191 nM; to `O=C(NO)c1ccc(Br)c(NC(=O)c2ccccc2)c1`, 150 nM.
As to `COc1ccc(C(=O)NO)cc1NC(=O)c1ccccc1`, the IC50 was determined as 190 nM.
With `COc1ccc(C(=O)Nc2cc(C(=O)NO)ccc2OC)cc1`, the IC50 turned out to be 106 nM.
On the same count and under the same terms, the result for `O=C(NO)c1ccc(Cl)c(NC(=O)c2cccc(Oc3ccccc3)c2)c1` reads 396 nM.
In the case of `COc1ccc(C(=O)NO)cc1NC(=O)c1ccccc1Cl`, the IC50 came to 699 nM.

In another series the target is T2, Histone deacetylase 8 (Homo sapiens, UniProt Q9BY41).
T2 sequence (Q9BY41 whole entry): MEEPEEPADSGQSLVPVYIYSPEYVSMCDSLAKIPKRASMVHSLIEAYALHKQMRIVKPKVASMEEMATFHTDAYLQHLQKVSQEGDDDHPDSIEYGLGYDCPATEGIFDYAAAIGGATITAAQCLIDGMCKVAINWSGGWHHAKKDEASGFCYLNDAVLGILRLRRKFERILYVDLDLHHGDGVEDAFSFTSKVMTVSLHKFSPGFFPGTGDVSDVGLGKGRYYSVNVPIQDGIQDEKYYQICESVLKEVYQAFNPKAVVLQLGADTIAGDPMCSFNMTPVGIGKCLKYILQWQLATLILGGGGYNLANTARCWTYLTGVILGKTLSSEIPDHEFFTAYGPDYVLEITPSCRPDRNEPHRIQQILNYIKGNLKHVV
Briefly: Inhibition of recombinant human HDAC8 using Fluor de Lys as substrate preincubated for 90 mins followed by BML-KI176 addition measured after 45 mins by fluorescence assay. As to conditions: read-out: IC50.
`O=C(NO)c1ccc(F)c(NC(=O)c2ccccc2)c1`: the 50% inhibitory concentration (IC50) is 318 nM.
Regarding `COc1ccc(C(=O)NO)cc1NC(=O)Cc1ccccc1`, the IC50 was determined as 512 nM.
`COc1ccc(C(=O)NO)cc1NC(=O)c1ccc(Cl)cc1Cl`: the IC50 is 548 nM.
Regarding `O=C(NO)c1ccc(Cl)c(NC(=O)c2ccc(Cl)cc2Cl)c1`, the IC50 was found to be 1180 nM.
`O=C(NO)c1ccc(Br)c(NC(=O)c2ccccc2)c1`: the IC50 amounted to 191 nM.
Same read-out and setting: to `COc1ccc(C(=O)NO)cc1NC(=O)c1ccccc1` belongs 88.3 nM; to `COc1ccc(C(=O)Nc2cc(C(=O)NO)ccc2OC)cc1`, 77.1 nM.
In the case of `O=C(NO)c1ccc(Cl)c(NC(=O)c2cccc(Oc3ccccc3)c2)c1`, the IC50 amounted to 449 nM.
The same measure, in the same setting: to `COc1ccc(C(=O)NO)cc1NC(=O)c1ccccc1Cl` belongs 211 nM.

The target in another series is Histone deacetylase 1 (Homo sapiens, UniProt Q13547). Briefly: Inhibition of recombinant human HDAC1 using Cbz-(Ac)Lys-AMC as substrate preincubated for 90 mins followed by trypsin addition measured after 20 mins by fluorescence assay. The note with it: read-out: IC50.
Chain of Histone deacetylase 1 (Q13547 whole entry): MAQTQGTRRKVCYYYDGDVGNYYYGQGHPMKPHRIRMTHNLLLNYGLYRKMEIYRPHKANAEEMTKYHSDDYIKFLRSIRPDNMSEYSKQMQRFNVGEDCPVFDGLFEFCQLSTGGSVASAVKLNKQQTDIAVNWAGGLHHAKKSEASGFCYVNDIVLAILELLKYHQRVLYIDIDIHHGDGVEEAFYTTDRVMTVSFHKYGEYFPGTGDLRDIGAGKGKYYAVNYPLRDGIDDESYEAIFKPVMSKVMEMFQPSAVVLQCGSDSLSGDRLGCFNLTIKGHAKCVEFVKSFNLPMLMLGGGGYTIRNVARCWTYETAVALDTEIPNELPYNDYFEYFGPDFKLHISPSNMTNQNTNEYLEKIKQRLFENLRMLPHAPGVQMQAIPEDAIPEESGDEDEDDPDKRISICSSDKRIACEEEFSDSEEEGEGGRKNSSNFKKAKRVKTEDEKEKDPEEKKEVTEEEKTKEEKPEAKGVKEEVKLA
As for `O=C(NO)c1ccc(F)c(NC(=O)c2ccccc2)c1`, the IC50 was found to be 22300 nM.
Still for that read-out and setting: the result for `COc1ccc(C(=O)NO)cc1NC(=O)Cc1ccccc1` reads 28900 nM; that for `COc1ccc(C(=O)NO)cc1NC(=O)c1ccc(Cl)cc1Cl`, 13000 nM; that for `O=C(NO)c1ccc(Cl)c(NC(=O)c2ccc(Cl)cc2Cl)c1`, 31600 nM.
The same measure, in the same setting: the result for `O=C(NO)c1ccc(Br)c(NC(=O)c2ccccc2)c1` reads 7400 nM; that for `COc1ccc(C(=O)NO)cc1NC(=O)c1ccccc1`, 2300 nM.
For `COc1ccc(C(=O)Nc2cc(C(=O)NO)ccc2OC)cc1`, the IC50 worked out at 2600 nM.
Still for that read-out and setting: the result for `O=C(NO)c1ccc(Cl)c(NC(=O)c2cccc(Oc3ccccc3)c2)c1` reads 6400 nM.
For `COc1ccc(C(=O)NO)cc1NC(=O)c1ccccc1Cl`, the IC50 amounted to 9600 nM.

The next series has as its target T3, Protein deacetylase HDAC6 (Homo sapiens, UniProt Q9UBN7).
T3 sequence (Q9UBN7 whole entry): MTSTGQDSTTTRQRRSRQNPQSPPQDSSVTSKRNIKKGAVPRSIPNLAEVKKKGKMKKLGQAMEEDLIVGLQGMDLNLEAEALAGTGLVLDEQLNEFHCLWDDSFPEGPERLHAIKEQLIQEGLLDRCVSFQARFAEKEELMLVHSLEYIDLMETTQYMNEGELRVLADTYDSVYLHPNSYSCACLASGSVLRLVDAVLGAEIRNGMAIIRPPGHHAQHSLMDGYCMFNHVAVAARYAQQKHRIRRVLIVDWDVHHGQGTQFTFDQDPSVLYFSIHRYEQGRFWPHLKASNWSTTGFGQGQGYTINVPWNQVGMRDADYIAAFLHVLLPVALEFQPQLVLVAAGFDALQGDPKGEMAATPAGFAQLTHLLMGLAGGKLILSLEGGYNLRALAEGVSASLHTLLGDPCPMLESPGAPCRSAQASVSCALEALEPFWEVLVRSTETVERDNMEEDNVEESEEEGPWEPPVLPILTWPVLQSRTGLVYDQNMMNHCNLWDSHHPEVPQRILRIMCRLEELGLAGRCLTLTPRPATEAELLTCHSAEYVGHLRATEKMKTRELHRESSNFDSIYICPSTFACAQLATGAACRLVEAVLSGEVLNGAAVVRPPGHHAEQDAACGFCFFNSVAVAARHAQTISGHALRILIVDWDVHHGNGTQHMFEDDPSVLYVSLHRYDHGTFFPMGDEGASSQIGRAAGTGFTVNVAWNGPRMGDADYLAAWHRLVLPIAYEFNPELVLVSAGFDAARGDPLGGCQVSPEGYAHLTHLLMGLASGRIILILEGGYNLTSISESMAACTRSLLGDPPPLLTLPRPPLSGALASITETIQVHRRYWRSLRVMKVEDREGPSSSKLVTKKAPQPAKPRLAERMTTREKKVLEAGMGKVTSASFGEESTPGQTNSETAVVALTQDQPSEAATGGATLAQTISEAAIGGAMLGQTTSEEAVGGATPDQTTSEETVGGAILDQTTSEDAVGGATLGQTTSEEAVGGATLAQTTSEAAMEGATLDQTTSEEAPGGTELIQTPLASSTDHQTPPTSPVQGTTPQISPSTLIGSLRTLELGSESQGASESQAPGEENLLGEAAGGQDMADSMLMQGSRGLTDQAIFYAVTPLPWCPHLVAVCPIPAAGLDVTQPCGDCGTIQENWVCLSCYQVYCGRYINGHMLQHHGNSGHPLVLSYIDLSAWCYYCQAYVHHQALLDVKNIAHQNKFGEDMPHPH
Description: Inhibition of recombinant human HDAC6 using Cbz-(Ac)Lys-AMC as substrate preincubated for 90 mins followed by trypsin addition measured after 20 mins by fluorescence assay. The note with it: read-out: IC50.
On to `O=C(NO)c1ccc(F)c(NC(=O)c2ccccc2)c1`, for which the IC50 was found to be 500 nM.
Still for that read-out and setting: the result for `COc1ccc(C(=O)NO)cc1NC(=O)Cc1ccccc1` reads 5100 nM; that for `COc1ccc(C(=O)NO)cc1NC(=O)c1ccc(Cl)cc1Cl`, 2300 nM.
Still for that read-out and setting: the result for `O=C(NO)c1ccc(Cl)c(NC(=O)c2ccc(Cl)cc2Cl)c1` reads 800 nM; that for `O=C(NO)c1ccc(Br)c(NC(=O)c2ccccc2)c1`, 150 nM; that for `COc1ccc(C(=O)NO)cc1NC(=O)c1ccccc1`, 2500 nM.
The same measure, in the same setting: to `COc1ccc(C(=O)Nc2cc(C(=O)NO)ccc2OC)cc1` belongs 400 nM; to `O=C(NO)c1ccc(Cl)c(NC(=O)c2cccc(Oc3ccccc3)c2)c1`, 300 nM.
Consider `COc1ccc(C(=O)NO)cc1NC(=O)c1ccccc1Cl`, for which the IC50 was 3100 nM.
